Activity calls are given as the source filed them. No cut-off for these calls is given here.
Key:
[1] = molecular target: T1, Protein cereblon/Protein deacetylase HDAC6 (Homo sapiens, UniProt Q9UBN7+Q96SW2); experiment: Protac activity at CRBN/HDAC6 in human MM1S cells assessed as HDAC6 degradation at 100 nM measured after 6 hrs by Western blot analysis; format: cell-based
Target sequence in this assay (Q96SW2 whole entry, looked up): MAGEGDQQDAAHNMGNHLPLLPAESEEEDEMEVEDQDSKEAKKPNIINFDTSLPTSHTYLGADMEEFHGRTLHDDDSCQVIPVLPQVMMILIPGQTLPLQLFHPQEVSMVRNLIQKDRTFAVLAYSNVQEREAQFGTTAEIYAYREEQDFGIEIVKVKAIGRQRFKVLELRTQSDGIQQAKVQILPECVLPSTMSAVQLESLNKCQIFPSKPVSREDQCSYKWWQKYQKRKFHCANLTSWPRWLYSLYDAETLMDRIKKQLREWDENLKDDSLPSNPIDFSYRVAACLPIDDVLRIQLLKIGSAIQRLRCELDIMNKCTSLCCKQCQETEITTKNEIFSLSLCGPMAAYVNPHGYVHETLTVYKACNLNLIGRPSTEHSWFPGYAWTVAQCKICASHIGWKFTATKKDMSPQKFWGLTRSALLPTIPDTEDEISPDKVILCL
Target sequence in this assay (Q9UBN7 whole entry, looked up): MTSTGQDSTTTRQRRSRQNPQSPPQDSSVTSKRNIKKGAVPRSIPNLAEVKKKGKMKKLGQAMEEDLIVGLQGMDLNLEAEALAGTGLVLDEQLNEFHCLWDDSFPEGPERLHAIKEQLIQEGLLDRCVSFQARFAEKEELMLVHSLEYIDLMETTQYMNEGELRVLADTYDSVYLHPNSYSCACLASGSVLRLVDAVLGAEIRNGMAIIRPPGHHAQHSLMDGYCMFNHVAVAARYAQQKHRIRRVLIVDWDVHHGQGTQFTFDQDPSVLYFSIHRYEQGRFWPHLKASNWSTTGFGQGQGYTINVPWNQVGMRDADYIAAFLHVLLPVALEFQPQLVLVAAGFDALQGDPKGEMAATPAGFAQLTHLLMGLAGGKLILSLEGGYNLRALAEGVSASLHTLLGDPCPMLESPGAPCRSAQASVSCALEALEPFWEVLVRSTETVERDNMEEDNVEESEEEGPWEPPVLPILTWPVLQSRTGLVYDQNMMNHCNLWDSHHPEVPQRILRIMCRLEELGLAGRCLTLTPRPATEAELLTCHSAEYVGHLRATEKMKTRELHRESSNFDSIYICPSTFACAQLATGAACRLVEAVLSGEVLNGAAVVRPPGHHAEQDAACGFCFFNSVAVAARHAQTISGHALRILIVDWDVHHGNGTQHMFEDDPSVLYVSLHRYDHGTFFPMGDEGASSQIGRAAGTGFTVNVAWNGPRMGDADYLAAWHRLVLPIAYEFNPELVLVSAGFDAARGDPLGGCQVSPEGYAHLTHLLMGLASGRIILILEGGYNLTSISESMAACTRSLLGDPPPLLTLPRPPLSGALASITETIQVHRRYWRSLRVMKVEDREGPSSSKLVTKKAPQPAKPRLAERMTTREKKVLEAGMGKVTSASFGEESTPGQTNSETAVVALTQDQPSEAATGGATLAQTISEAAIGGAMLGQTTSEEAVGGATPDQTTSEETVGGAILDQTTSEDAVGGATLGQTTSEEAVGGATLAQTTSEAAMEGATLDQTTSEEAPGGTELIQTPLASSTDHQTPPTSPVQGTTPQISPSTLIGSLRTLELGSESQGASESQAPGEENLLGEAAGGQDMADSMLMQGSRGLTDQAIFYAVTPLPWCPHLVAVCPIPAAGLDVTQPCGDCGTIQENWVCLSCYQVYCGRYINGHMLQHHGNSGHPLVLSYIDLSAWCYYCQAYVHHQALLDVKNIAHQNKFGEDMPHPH

MM1.S [2] = experiment: Antiproliferative activity against human MM1S cells assessed as reduction in cell viability at 1 uM measured after 72 hrs by resazurin dye based assay; format: functional
MM1.S [3] = experiment: Antiproliferative activity against human MM1S cells assessed as reduction in cell viability measured after 72 hrs by resazurin dye based assay; format: functional
How it was run: (§1)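 MM1S cells seeded at 1 × 10^4 per well, left overnight, then given compound or DMSO vehicle (added as 5× dosing medium) for 72 h at 37 °C, 5% CO2. Resazurin added (10× solution, 1 mg/mL), then incubated overnight at 37 °C. OD read at 570 and 600 nm. Viability is relative to vehicle, n = 3. Curves fitted as [inhibitor] vs response (three parameters); test range 0.3 nM–3 μM.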

MM1.S [4] = experiment: Antiproliferative activity against human MM1S cells assessed as reduction in cell viability measured after 72 hrs by resazurin dye based assay relative to control; format: functional; how it was run: as §1
[5] = molecular target: T1, Protein cereblon/Protein deacetylase HDAC6; experiment: Protac activity at CRBN/HDAC6 in human MM1S cells assessed as HDAC6 degradation measured after 6 hrs by ELISA; format: cell-based
How it was run: (§2)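 In-cell ELISA: MM1S cells (5 × 10^4 per well) seeded overnight, treated 6 h (dosed as 5× medium; 0.1 nM–1 μM or 10/100 nM). Fixed in 8% formaldehyde/TBS, permeabilized with 0.1% Triton X, peroxidase quenched with 1% H2O2, blocked in 5% BSA. Anti-HDAC6 rabbit mAb (1:1000, 2 h) then HRP secondary; TMB read as OD450 − OD570. Background wells lacked primary antibody. Signal normalized to Janus Green and to DMSO wells, n = 3. DC50/Dmax from three-parameter fit.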
Target sequence in this assay (Q9UBN7 whole entry): as the sequence (Q9UBN7 whole entry, looked up) above
Target sequence in this assay (Q96SW2 whole entry): as the sequence (Q96SW2 whole entry, looked up) above

[6] = molecular target: T1, Protein cereblon/Protein deacetylase HDAC6; experiment: Protac activity at CRBN/HDAC6 in human MM1S cells assessed as HDAC6 degradation measured after 6 hrs by ELISA relative to control; format: cell-based; how it was run: as §2
Target sequence in this assay (Q96SW2 whole entry, looked up): as above
Target sequence in this assay (Q9UBN7 whole entry, looked up): as the sequence (Q9UBN7 whole entry, looked up) above

[7] = molecular target: T1, Protein cereblon/Protein deacetylase HDAC6; experiment: Protac activity at CRBN/HDAC6 in human MM1S cells assessed as HDAC6 degradation at 10 to 100 nM measured after 6 hrs by Western blot analysis; format: cell-based
Target sequence in this assay (Q96SW2 whole entry, looked up): as the sequence (Q96SW2 whole entry, looked up) above
Target sequence in this assay (Q9UBN7 whole entry, looked up): as the sequence (Q9UBN7 whole entry, looked up) above

[8] = molecular target: T1, Protein cereblon/Protein deacetylase HDAC6; experiment: Protac activity at CRBN/HDAC6 in human HepG2 cells assessed as HDAC6 degradation up to 1 uM incubated for 6 hrs by Western blot analysis; format: cell-based
Target sequence in this assay (Q96SW2 whole entry, looked up): as the sequence (Q96SW2 whole entry, looked up) above
Target sequence in this assay (Q9UBN7 whole entry, looked up): as the sequence (Q9UBN7 whole entry, looked up) above

Row | SMILES | Activity (MM1.S [2]) | Activity [7] | also measured
1 | CCCCN(Cc1ccc(C(=O)OC)cc1)C(=O)Nc1ccc(OCCCCCn2cc(CNc3cccc4c3C(=O)N(C3CCC(=O)NC3=O)C4=O)nn2)cc1 (configuration not stated) | Active |  | Activity [1]: inactive; EC50 (MM1.S [3]): 17.7 nM; Imax (MM1.S [4]): 44%
2 | CCCCN(Cc1ccc(C(=O)NO)cc1)C(=O)Nc1ccc(OCCCCCn2cc(CNc3cccc4c3C(=O)N(C3CCC(=O)N(C)C3=O)C4=O)nn2)cc1 (configuration not stated) | inactive |  | Activity [1]: inactive
3 | CCCCN(Cc1ccc(C(=O)NO)cc1)C(=O)Nc1ccccc1 | inactive |  | 
4 | Nc1cccc2c1C(=O)N(C1CCC(=O)NC1=O)C2=O (configuration not stated) | Active |  | 
5 | CCCCN(Cc1ccc(C(=O)NO)cc1)C(=O)Nc1ccc(OCCn2cc(CNc3cccc4c3C(=O)N(C3CCC(=O)NC3=O)C4=O)nn2)cc1 (configuration not stated) |  |  | DC50 [5]: 3.41 nM; %max [6]: 88%
6 | CCCCN(Cc1ccc(C(=O)NO)cc1)C(=O)Nc1ccc(OCCCCn2cc(CCNc3cccc4c3C(=O)N(C3CCC(=O)NC3=O)C4=O)nn2)cc1 (configuration not stated) |  | Active | 
7 | CCCCN(Cc1ccc(C(=O)NO)cc1)C(=O)Nc1ccc(OCCn2cc(CCCNc3cccc4c3C(=O)N(C3CCC(=O)NC3=O)C4=O)nn2)cc1 (configuration not stated) |  | Active | DC50 [5]: 2.54 nM; %max [6]: 86.3%
8 | CCCCN(Cc1ccc(C(=O)NO)cc1)C(=O)Nc1ccc(OCCCCn2cc(CNc3ccc4c(c3)C(=O)N(C3CCC(=O)NC3=O)C4=O)nn2)cc1 (configuration not stated) |  | Active | Activity [8]: Active
9 | O=C(CCCCCCC(=O)N/N=C/c1ccc(OCCOCCOCCn2cc(CNc3cccc4c3C(=O)N(C3CCC(=O)NC3=O)C4=O)nn2)cc1)NO (configuration not stated) | Active | Active | DC50 [5]: 9.12 nM; %max [6]: 84.1%
10 | CCCCN(Cc1ccc(C(=O)NO)cc1)C(=O)Nc1ccc(OCCCn2cc(CCCNc3ccc4c(c3)C(=O)N(C3CCC(=O)NC3=O)C4=O)nn2)cc1 (configuration not stated) |  | Active | 
11 | CCCCN(Cc1ccc(C(=O)NO)cc1)C(=O)Nc1ccc(OCCCCCn2cc(CNc3ccc4c(c3)C(=O)N(C3CCC(=O)NC3=O)C4=O)nn2)cc1 (configuration not stated) |  | Active | 

Reference: ChEMBL document CHEMBL4311941, “Development of Multifunctional Histone Deacetylase 6 Degraders with Potent Antimyeloma Activity” (J Med Chem, 2019)
